{"source": "paper PMC2194103", "about": "(The Journal of Experimental Medicine, 2002)", "key": {"I-A^s": {"biological_target": "T1, I-A^s (Mus musculus, UniProt P06345+P14437)", "T1 sequence (P14437 1-233)": "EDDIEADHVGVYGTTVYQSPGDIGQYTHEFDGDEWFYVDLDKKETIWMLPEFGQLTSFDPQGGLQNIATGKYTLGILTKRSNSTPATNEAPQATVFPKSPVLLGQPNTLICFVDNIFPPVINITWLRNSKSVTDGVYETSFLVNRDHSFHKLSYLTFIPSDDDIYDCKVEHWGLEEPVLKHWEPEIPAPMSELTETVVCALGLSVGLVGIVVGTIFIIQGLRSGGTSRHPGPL", "T1 sequence (P06345 28-263)": "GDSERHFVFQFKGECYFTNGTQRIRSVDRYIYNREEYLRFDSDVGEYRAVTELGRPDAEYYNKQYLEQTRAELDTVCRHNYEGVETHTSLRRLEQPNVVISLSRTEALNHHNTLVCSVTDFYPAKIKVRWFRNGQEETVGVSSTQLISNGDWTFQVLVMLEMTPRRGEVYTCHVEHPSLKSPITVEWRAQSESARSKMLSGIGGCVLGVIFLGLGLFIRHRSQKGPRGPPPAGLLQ", "conditions": "binding to I-A^s relative to W144 (1.0); cited from earlier work"}, "[1]": {"test_system": "peripheral CD4+ T cells of the 1B6 transgenic mouse", "test": "Proliferation of naive ex-vivo 1B6 TCR transgenic T cells", "assay_type": "cell-based", "conditions": "LNCs from 1B6 TCR transgenic mouse, [3H]thymidine added after 48 h; Fig. 1", "how_it_was_run": "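Lymph node cells from a 1B6 TCR transgenic mouse were stimulated in culture with different peptide ligands. Per the general proliferation method, cultures were run in triplicate. After 48 h, [3H]thymidine (1 μCi/well) was added for the final 16 h before harvest. Incorporation was read by scintillation counting.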"}, "Q1.1B6 T cell clone": {"test_system": "Q1.1B6 T cell clone", "conditions": "representative experiment; cited from earlier work"}, "[2]": {"test_system": "CD4+ 1B6 Rag2−/− T cell lines", "test": "Cytokine ELISA on 1B6 T cell lines", "assay_type": "cell-based, mouse", "conditions": "supernatants after 40 h, Fig. 3"}}}
{"sequence": "HSLGKLLGHPDKF [Ligand L144]", "values": [{"measurement": "Relative MHC binding", "setting": "I-A^s", "value": 0.8}, {"measurement": "Stimulatory potential for proliferation (hierarchy of response)", "setting": "[1]", "value": "superagonist ligand"}, {"measurement": "Cytokine IL-4", "setting": "Q1.1B6 T cell clone", "value": 390, "unit": "pg/mL"}, {"measurement": "Cytokine TNF-α", "setting": "Q1.1B6 T cell clone", "value": 420, "unit": "pg/mL"}, {"measurement": "Secretion of IL-2 by desensitized cells", "setting": "[2]", "value": "selectively blunted"}]}
{"sequence": "HSLGKQLGHPDKF [Ligand Q144]", "values": [{"measurement": "Relative MHC binding", "setting": "I-A^s", "value": 0.6}, {"measurement": "Stimulatory potential for proliferation (hierarchy of response)", "setting": "[1]", "value": "agonist"}, {"measurement": "Cytokine IFN-γ", "setting": "Q1.1B6 T cell clone", "value": "9,052 pg/ml"}, {"measurement": "Cytokine IL-2", "setting": "Q1.1B6 T cell clone", "value": "<50", "unit": "pg/mL"}, {"measurement": "Cytokine IL-4", "setting": "Q1.1B6 T cell clone", "value": 200, "unit": "pg/mL"}, {"measurement": "Cytokine TNF-α", "setting": "Q1.1B6 T cell clone", "value": "<50", "unit": "pg/mL"}]}
{"sequence": "HSLGKWLGHPDKF [Ligand W144, reference compound]", "values": [{"measurement": "Relative MHC binding", "setting": "I-A^s", "value": 1.0}, {"measurement": "Stimulatory potential for proliferation (hierarchy of response)", "setting": "[1]", "value": "weaker ligand"}, {"measurement": "Cytokine IFN-γ", "setting": "Q1.1B6 T cell clone", "value": 420, "unit": "pg/mL"}, {"measurement": "Cytokine IL-2", "setting": "Q1.1B6 T cell clone", "value": "<50", "unit": "pg/mL"}, {"measurement": "Cytokine IL-4", "setting": "Q1.1B6 T cell clone", "value": "<50", "unit": "pg/mL"}, {"measurement": "Cytokine TNF-α", "setting": "Q1.1B6 T cell clone", "value": "<50", "unit": "pg/mL"}]}
